Measured values from ChEMBL document CHEMBL1154898, “Hepatoprotective constituents from the roots and stems of Erycibe hainanesis” (J Nat Prod, 2010).
Activity calls are given as the source filed them. The calls are words filed in the database; no cut-off is given here.

Test system: not listed separately
Experiment: Cytotoxicity against rat WB-F344 cells assessed as cell survival rate after 1 hr at 10 uM by MTT assay
Format: cell-based
Conditions: read-out: Survival
Outline: (§1)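 WB-F344 rat hepatic epithelial stem-like cells were seeded at 1 × 10⁴ cells/well in DMEM with 3% FCS, penicillin and streptomycin, and precultured 24 h at 37 °C in 5% CO₂. Test sample was added in fresh medium for 1 h, then 40 mM D-galactosamine for 24 h; parallel wells without D-galactosamine gave cytotoxicity. MTT (0.5 mg/mL) was added for 3.5 h, formazan dissolved in DMSO and read at 492 nm. Survival is % of normal, mean ± SD, n = 3.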

Compound	viability at 1 h, 10 µM
COc1cc2ccc(=O)oc2cc1O[C@@H]1O[C@H](CO[C@@H]2OC[C@](O)(CO)[C@H]2OC(=O)c2cc(OC)c(O)c(OC)c2)[C@@H](O)[C@H](O)[C@H]1O [ERYCIBOSIDE B]	47%

Test system: WB-F344
Experiment: (§2) Hepatoprotective activity in rat WB-F344 cells assessed as inhibition of D-galactosamine-induced cytotoxicity at 10 uM after 1 hrs by MTT assay relative to control treated before D-galactosamine challenge
Format: functional
Conditions: not given
Outline: (§3)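 WB-F344 rat hepatic epithelial stem-like cells, 1 × 10⁴ per well in DMEM with 3% fetal calf serum and penicillin/streptomycin, precultured 24 h at 37 °C in 5% CO₂. Test samples were added in fresh medium for 1 h, then cells were exposed to 40 mM D-galactosamine for 24 h. Readout was MTT 0.5 mg/mL for 3.5 h, formazan dissolved in DMSO, OD at 492 nm. Inhibition (%) = (OD sample − OD control)/(OD normal − OD control) × 100. Values are mean ± SD, n = 3.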

Compound	Activity
COc1cc(C(=O)OC[C@@]2(O)CO[C@@H](O[C@H]3[C@H](Oc4cc5oc(=O)ccc5cc4OC)O[C@H](CO)[C@@H](O)[C@@H]3O)[C@@H]2O)ccc1O	inactive
COC(=O)[C@@]1(O)C[C@@H](OC(=O)/C=C/c2ccc(O)c(O)c2)[C@H](O)[C@H](OC(=O)c2cc(OC)c(O)c(OC)c2)C1	inactive
COc1cc2cc(-c3cc4cc(OC)c(O)cc4oc3=O)c(=O)oc2cc1O	inactive

Test system: not listed separately
Experiment: as §2
Format: functional
Conditions: WB-F344, 1 h
Outline: as §3

Compound	inhibition at 10 µM
COC(=O)c1cc(OC)c2c(c1-c1c(CO)cc(OC)c3c1OCO3)OCO2 [BICYCLOL]	11.2%
COc1cc(C(=O)OC[C@@]2(O)CO[C@@H](OC[C@H]3O[C@@H](Oc4c(OC)cc5ccc(=O)oc5c4OC)[C@H](O)[C@@H](O)[C@@H]3O)[C@@H]2O)cc(OC)c1O [ERYCIBOSIDE F]	15.5%
COc1cc(C(=O)O[C@H]2C[C@](O)(C(=O)O)C[C@H](O)[C@H]2OC(=O)/C=C/c2ccc(O)c(O)c2)cc(OC)c1O	42.2%

Test system: WB-F344
Experiment: Hepatoprotective activity in rat WB-F344 cells assessed as inhibition of D-galactosamine-induced cytotoxicity at 100 uM after 1 hrs by MTT assay relative to control treated before D-galactosamine challenge
Conditions: not given

Compound	Activity
COc1cc(C(=O)OC[C@@]2(O)CO[C@@H](OC[C@H]3O[C@@H](OC(C)C)[C@H](O)[C@@H](O)[C@@H]3O)[C@@H]2O)cc(OC)c1O	inactive
COc1cc2ccc(=O)oc2cc1O[C@@H]1O[C@H](CO)[C@@H](O)[C@H](O)[C@H]1O[C@@H]1OC[C@](O)(COC(=O)c2cc(OC)c(O)c(OC)c2)[C@H]1O	inactive
COc1cc(C(=O)O)ccc1O	inactive
O=C(/C=C/c1ccc(O)c(O)c1)O[C@@H]1C[C@](O)(C(=O)O)C[C@@H](O)[C@H]1O	inactive
O=C(/C=C/c1ccc(O)cc1)NCCc1ccc(O)cc1	inactive
COc1cc(C(=O)O[C@H]2C[C@](O)(C(=O)O)C[C@H](OC(=O)/C=C/c3ccc(O)c(O)c3)[C@H]2O)cc(OC)c1O	inactive
COc1cc2cc(Oc3cc4oc(=O)ccc4cc3OC)c(=O)oc2cc1O	Active
CCOC(=O)[C@]1(O)C[C@@H](O)[C@@H](O)[C@H](OC(=O)/C=C/c2ccc(O)c(O)c2)C1	inactive
O=C(O)/C=C/c1ccc(O)c(O)c1	inactive
COc1cc2ccc(=O)oc2cc1O[C@@H]1O[C@H](CO[C@@H]2OC[C@](O)(COC(=O)c3cc(OC)c(O)c(OC)c3)[C@H]2O)[C@@H](O)[C@H](O)[C@H]1O	inactive
COc1cc(C(=O)OC[C@@]2(O)CO[C@@H](OC[C@H]3O[C@@H](OCCc4ccc(O)cc4)[C@H](O)[C@@H](O)[C@@H]3O)[C@@H]2O)cc(OC)c1O	inactive
COc1cc(C(=O)OC[C@@]2(O)CO[C@@H](OC[C@H]3O[C@@H](Oc4cc5oc(=O)ccc5cc4OC)[C@H](O)[C@@H](O)[C@@H]3O)[C@@H]2O)ccc1O	inactive
COc1cc(C(=O)O[C@@H]2[C@@H](OC(=O)/C=C/c3ccc(O)c(O)c3)C[C@@](O)(C(=O)O)C[C@@H]2O)cc(OC)c1O	inactive
O=C(O)c1ccc(O)c(O)c1	inactive
COc1cc(C(=O)OC[C@@]2(O)CO[C@@H](OC[C@H]3O[C@@H](Oc4cc(OC)c(OC)c(OC)c4)[C@H](O)[C@@H](O)[C@@H]3O)[C@@H]2O)cc(OC)c1O	inactive
CCCCOC(=O)[C@]1(O)C[C@@H](O)[C@@H](O)[C@H](OC(=O)/C=C/c2ccc(O)c(O)c2)C1	inactive
COc1cc(/C=C/C(=O)NCCc2ccc(O)cc2)ccc1O	inactive
COC(=O)[C@]1(O)C[C@@H](O)[C@@H](O)[C@H](OC(=O)/C=C/c2ccc(O)c(O)c2)C1	inactive
CCOC(=O)[C@]1(O)C[C@@H](O)[C@@H](OC(=O)/C=C/c2ccc(O)c(O)c2)[C@H](OC(=O)/C=C/c2ccc(O)c(O)c2)C1	inactive

Test system: not listed separately
Experiment: Cytotoxicity against rat WB-F344 cells assessed as cell survival rate after 1 hr at 100 uM by MTT assay
Format: cell-based
Conditions: read-out: Survival
Outline: as §1

Compound	viability at 1 h, 100 µM
COC(=O)c1cc(OC)c2c(c1-c1c(CO)cc(OC)c3c1OCO3)OCO2 [BICYCLOL]	38%
COc1cc(C(=O)OC[C@@]2(O)CO[C@@H](OC[C@H]3O[C@@H](Oc4c(OC)cc5ccc(=O)oc5c4OC)[C@H](O)[C@@H](O)[C@@H]3O)[C@@H]2O)cc(OC)c1O [ERYCIBOSIDE F]	44%
COc1cc(C(=O)O[C@H]2C[C@](O)(C(=O)O)C[C@H](O)[C@H]2OC(=O)/C=C/c2ccc(O)c(O)c2)cc(OC)c1O	61%
